Assays:
[1] = molecular target: T1, Substance-K receptor (Homo sapiens, UniProt P21452); test: Displacement of [125I]-NKA substance P binding to human urinary bladder membrane protein (NK2)
T1 sequence (P21452 whole entry): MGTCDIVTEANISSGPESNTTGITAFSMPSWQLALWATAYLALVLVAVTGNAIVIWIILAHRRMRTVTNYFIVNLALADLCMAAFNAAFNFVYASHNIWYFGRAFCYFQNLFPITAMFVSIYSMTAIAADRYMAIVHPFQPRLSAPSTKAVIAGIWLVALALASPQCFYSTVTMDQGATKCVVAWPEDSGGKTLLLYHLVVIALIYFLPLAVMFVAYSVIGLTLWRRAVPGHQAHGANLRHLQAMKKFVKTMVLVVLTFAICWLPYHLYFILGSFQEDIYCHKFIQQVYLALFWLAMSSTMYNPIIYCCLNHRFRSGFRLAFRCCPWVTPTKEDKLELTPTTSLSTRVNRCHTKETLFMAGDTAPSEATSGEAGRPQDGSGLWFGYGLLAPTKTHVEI
Outline: (§1)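 Radioligand displacement at NK1 or NK2 sites, with Ki values averaged over two to eight determinations.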

[2] = molecular target: Substance-P receptor (Homo sapiens, UniProt P25103); test: Displacement of [125I]- substance P binding to human astrocytoma cells (NK1); outline: as §1
Chain of Substance-P receptor (P25103 whole entry): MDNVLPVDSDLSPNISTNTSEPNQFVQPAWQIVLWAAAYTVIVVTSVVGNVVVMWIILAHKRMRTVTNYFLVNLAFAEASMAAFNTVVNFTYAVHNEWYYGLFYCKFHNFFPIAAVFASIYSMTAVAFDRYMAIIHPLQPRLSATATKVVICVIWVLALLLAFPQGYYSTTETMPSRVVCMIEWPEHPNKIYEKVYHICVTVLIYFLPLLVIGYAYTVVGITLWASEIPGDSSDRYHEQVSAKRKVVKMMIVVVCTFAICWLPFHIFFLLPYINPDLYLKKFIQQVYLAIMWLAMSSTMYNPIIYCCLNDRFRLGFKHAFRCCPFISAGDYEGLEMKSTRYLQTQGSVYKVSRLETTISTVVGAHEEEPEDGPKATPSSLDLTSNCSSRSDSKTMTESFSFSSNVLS

[3] = organism: Cavia porcellus; test: substance P induced guinea pig ileum
[4] = Functional antagonism by the ability to inhibit substance P induced 45 [Ca2+] efflux in human astrocytoma cells; format: cell-based
Outline: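 Human astrocytoma cells stimulated with 3 nM substance P; the antagonist's inhibition of 45Ca2+ efflux was measured. Efflux seen without SP and antagonist was subtracted. Mean ± SEM from at least three experiments.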

Row | Compound | Ki [1] [µM] | Ki [2] [µM] | pA2 [3] | IC50 [4] [µM]
1 | CC(C)[C@@H]1NC(=O)CNC(=O)[C@@H]2CCCN2C(=O)[C@@H](Cc2c[nH]c3ccccc23)NC(=O)CNC(=O)[C@H](Cc2ccc(OC(C)(C)C)cc2)NC(=O)CNC1=O | 27 | 48 | – | –
2 | CC(C)[C@@H]1NC(=O)CNC(=O)[C@@H]2CCCN2C(=O)C(Cc2c[nH]c3ccccc23)NC(=O)CNC(=O)[C@H](Cc2ccc(OC(C)(C)C)cc2)NC(=O)CNC1=O (single isomer, unassigned) | 31 | 93 | – | –
3 | COc1ccc(C(O)C2NC(=O)CNC(=O)[C@H](C(C)C)NC(=O)CNC(=O)[C@@H]3CCCN3C(=O)[C@@H](Cc3c[nH]c4ccccc34)NC(=O)CNC2=O)cc1 (stereo partly drawn) | 33 | 18 | – | –
4 | CC(C)=CCc1cc(C(O)C2NC(=O)CNC(=O)[C@H](C(C)C)NC(=O)CNC(=O)[C@@H]3CCCN3C(=O)[C@@H](Cc3c[nH]c4ccccc34)NC(=O)CNC2=O)ccc1O (stereo partly drawn) | 3.8 | 8 | 5.23 | –
5 | COc1ccc(C(O)C2NC(=O)CNC(=O)[C@H](C(C)C)NC(=O)CNC(=O)[C@@H]3CCCN3C(=O)[C@@H](Cc3c[nH]c4ccccc34)NC(=O)CNC2=O)cc1CC=C(C)C (stereo partly drawn) | 1.6 | 0.12 | – | 0.43
6 | CC(C)[C@@H]1NC(=O)CNC(=O)[C@@H]2CCCN2C(=O)[C@@H](Cc2c[nH]c3ccccc23)NC(=O)CNC(=O)[C@H](Cc2ccc(O)cc2)NC(=O)CNC1=O | > 100 | > 100 | – | –
7 | CC(C)[C@@H]1NC(=O)CNC(=O)[C@@H]2CCCN2C(=O)[C@@H](Cc2c[nH]c3ccccc23)NC(=O)CNC(=O)C(C(O)c2ccc(O)cc2)NC(=O)CNC1=O (stereo partly drawn) | > 100 | > 100 | – | –
8 | COc1ccc(CC2NC(=O)CNC(=O)[C@H](C(C)C)NC(=O)CNC(=O)[C@@H]3CCCN3C(=O)[C@@H](Cc3c[nH]c4ccccc34)NC(=O)CNC2=O)cc1 (stereo partly drawn) | 73 | 72 | – | –
